Bioassay records (PubChem BioAssay)
CHO-K1 Ca antag – nonselective inhibitor or artifact in parental CHO-K1 cells; ATP-induced calcium, Fluo-8 fluorescence; inhibition, % at 3 µM; 360,000 tested, 0.6% active; AID 602250;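 active = inhibition above a per-plate cutoff, the plate's mean sample inhibition plus 3 SD, cut at about 24% in these data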;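 note: 0% = DMSO plus EC80 ATP and 100% = DMSO alone without ATP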
CHO-K1 Ca ag – counter-screen for M1 agonists: effect in parental CHO-K1 cells | activation, % at 3 µM | Fluo-8 calcium fluorescence; scaled to maximal ATP response, vehicle zero | 360,000 tested, 0.48% active | AID 602248, 2012; in the data active = activation above about 15%;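 note: untransfected CHO-K1 host cells lacking M1 receptor as counterscreen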
OX1R antag-1 – antagonists of human orexin 1 receptor (OX1R). Orexin/Hypocretin receptor type 1 (Homo sapiens), O43613. OX1R-expressing cells, FRET antagonist read-out. inhibition, % at 6.6 µM. 330,000 tested, 1.8% active; in the data active = inhibition mostly above about 38%, no sharp cut-off; inactive = mostly below about 40%;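 note: 0% = agonist challenge alone and 100% = reference antagonist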
Target sequence (O43613 whole entry, looked up): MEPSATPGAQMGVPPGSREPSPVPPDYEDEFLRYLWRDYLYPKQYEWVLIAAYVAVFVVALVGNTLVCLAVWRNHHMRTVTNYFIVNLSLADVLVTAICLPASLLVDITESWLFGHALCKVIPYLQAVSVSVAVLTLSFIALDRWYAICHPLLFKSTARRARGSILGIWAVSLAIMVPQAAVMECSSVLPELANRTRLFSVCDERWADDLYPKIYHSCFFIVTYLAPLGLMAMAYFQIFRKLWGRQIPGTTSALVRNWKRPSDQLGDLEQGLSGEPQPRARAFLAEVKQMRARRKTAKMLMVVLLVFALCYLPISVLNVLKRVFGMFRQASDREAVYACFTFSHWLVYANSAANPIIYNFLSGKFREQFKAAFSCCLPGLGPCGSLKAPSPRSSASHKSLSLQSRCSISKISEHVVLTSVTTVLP
OX1R antag-2 – OX1R (HCRTR1) antagonists, primary screen, fluorescence, CHO/OX1R cells, Fluo-8 calcium, orexin A. inhibition, % at 5 µM. 330,000 tested, 0.43% active. Fluo-8 calcium fluorescence. Orexin/Hypocretin receptor type 1 (Homo sapiens), O43613;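 active = inhibition above its plate's threshold, mean inhibition of all tested compounds on the plate plus 3 SD, cut at about 37% in these data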;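 note: 0% = orexin A challenge wells and 100% = SB-334867-A antagonist wells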
CHO parental Ca – ATP-evoked calcium signal inhibitors, parental CHO, primary screen, counter-screen for OX1R antagonist project, cell-based, fluorescence, Fluo-8 calcium dye. parental CHO-K1, ATP-induced calcium, Fluo-8 fluorescence. inhibition, % at 5.6 µM. 330,000 tested, 0.63% active. AID 463079, 2010;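 active = inhibition above that plate's mean sample inhibition plus 3 SD, cut at about 26% in these data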;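 note: 0% = ATP-challenged DMSO wells and 100% = DMSO wells without ATP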
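Test system: untransfected parental CHO cell line; also added: ATP stimulus; dosing: 5.6 µM, single dose; signal: calcium-sensitive Fluo-8 fluorescence; measure: percent inhibition of ATP-evoked calcium rise, normalized to controls; benchmarks: low control ATP plus DMSO, high control DMSO only; replication: one well per compound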
CHO-K1 Ca PAM – nonselective calcium activators in parental CHO-K1 cells, primary screen, counter-screen for M1 PAM project, cell-based, Fluo-8 calcium fluorescence, full deck, 1536-well | AID 602247, 2012 | activation, % at 3 µM | ATP EC20; 0% at ATP EC20, 100% at ATP max | 360,000 tested, 0.02% active;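 active = activation above the run cutoff, the mean activation of all test compounds plus 3 SD, cut at about 40% in these data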;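 note: peak over basal fluorescence ratio in a 140 s read after ATP addition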
Starred values were filed as active, the others as inactive. Only some compounds are listed: those with a hit (about 2.9% of all), similar ones and a draw of the others.

For O=C(COc1ccc(S(=O)(=O)NC2CCCCC2)cc1Cl)NCc1cccnc1 the results were CHO-K1 Ca antag 28*, CHO-K1 Ca ag 0, OX1R antag-1 8, OX1R antag-2 -28, CHO parental Ca -20 and CHO-K1 Ca PAM -9.
`CC1CCCN(c2cc(N(C)CCO)c([N+](=O)[O-])c3nonc23)C1` (stereo not drawn) gave CHO-K1 Ca antag -7, CHO-K1 Ca ag 0, OX1R antag-1 48*, OX1R antag-2 -8, CHO parental Ca 9 and CHO-K1 Ca PAM -6.
Screening CCN(CC)c1ccc(/C=C(/C#N)c2nc3ccc(C)cc3[nH]2)c(OC(C)C)c1 returned CHO-K1 Ca antag 50*, CHO-K1 Ca ag 39*, OX1R antag-1 19, OX1R antag-2 116*, CHO parental Ca 68* and CHO-K1 Ca PAM -14.
For O=c1[nH]c(-c2ccccc2)cnc1-c1ccccc1 the results were CHO-K1 Ca antag 10, CHO-K1 Ca ag 6, OX1R antag-1 19, OX1R antag-2 1, CHO parental Ca -4 and CHO-K1 Ca PAM -12.
`CN(CCCC(=O)O)S(=O)(=O)c1ccc2c(c1)C(=O)c1cc(S(=O)(=O)N(C)CCCC(=O)O)ccc1-2` gave CHO-K1 Ca antag -3, CHO-K1 Ca ag 0, OX1R antag-1 51*, OX1R antag-2 -6, CHO parental Ca -5 and CHO-K1 Ca PAM 6.
O=C(NCCc1ccccc1)/C(=C\c1cccc([N+](=O)[O-])c1)NC(=O)c1ccco1 was read as CHO-K1 Ca antag -14, CHO-K1 Ca ag 1, OX1R antag-1 53*, OX1R antag-2 -23, CHO parental Ca -13 and CHO-K1 Ca PAM 21.
Screening O=C(NCCOc1ccccc1)c1ccccc1NC(=O)C1CCCO1 (stereo not drawn) returned CHO-K1 Ca antag 2, CHO-K1 Ca ag 18*, OX1R antag-1 16, OX1R antag-2 -29, CHO parental Ca -8 and CHO-K1 Ca PAM 8.
`CCN(CC(=O)Nc1c(F)cccc1F)C(=O)c1nn(C)c(=O)c2ccccc12` gave CHO-K1 Ca antag -14, CHO-K1 Ca ag 1, OX1R antag-1 5, OX1R antag-2 2, CHO parental Ca -13 and CHO-K1 Ca PAM 16.
Screening CC(Sc1nncs1)C(=O)Nc1ccc2c(c1)OCCO2 (stereo not drawn) returned CHO-K1 Ca antag 25*, CHO-K1 Ca ag 0, OX1R antag-1 12, OX1R antag-2 -2, CHO parental Ca -1 and CHO-K1 Ca PAM 9.
Screening CCC(C)C(CO)NCCCn1cnc2c(SC)ncnc21 (stereo not drawn) returned CHO-K1 Ca antag -13, CHO-K1 Ca ag 1 and CHO-K1 Ca PAM 22.
For Cc1ccc2nc3nc(NCC4CCCO4)c(C(=O)NC4CCCCC4)cc3c(=O)n2c1 (stereo not drawn) the results were OX1R antag-1 25, OX1R antag-2 -13 and CHO parental Ca 6.
For CC1(C(=O)NC2CCCC2)CCC(=O)N1CCc1c[nH]c2ccccc12 (stereo not drawn) the results were CHO-K1 Ca antag 10, CHO-K1 Ca ag 1 and CHO-K1 Ca PAM 4.
Screening COc1ccc(C2(c3ccc(OC)cc3)NC(=O)N(CC(=O)Nc3ccc(OC(F)F)cc3)C2=O)cc1 returned CHO-K1 Ca antag -2, CHO-K1 Ca ag 0, OX1R antag-1 23, OX1R antag-2 -1, CHO parental Ca -5 and CHO-K1 Ca PAM 14.
Screening COc1ccc(C(C)=O)cc1COC(=O)c1ccc(C)c(S(=O)(=O)N2CCOCC2)c1 returned CHO-K1 Ca antag -17, CHO-K1 Ca ag 3, OX1R antag-1 6, OX1R antag-2 -15, CHO parental Ca -12 and CHO-K1 Ca PAM 12.
`O=c1[nH]c(=S)[nH]c2nc(-c3ccccc3)cnc12` gave CHO-K1 Ca antag -18, CHO-K1 Ca ag 0, OX1R antag-1 63*, OX1R antag-2 -11, CHO parental Ca -4 and CHO-K1 Ca PAM 10.
Screening CCOc1ccc(NC(=S)Nc2ccc3nsnc3c2)cc1 returned CHO-K1 Ca antag -3, CHO-K1 Ca ag 4, OX1R antag-1 113*, OX1R antag-2 -12, CHO parental Ca -12 and CHO-K1 Ca PAM 12.
Cc1ccc(OCC(=O)Nc2ccc(N3CCN(C(=O)c4ccco4)CC3)cc2)cc1C was read as CHO-K1 Ca antag 10, CHO-K1 Ca ag 15*, OX1R antag-1 11, OX1R antag-2 -9, CHO parental Ca 5 and CHO-K1 Ca PAM -10.
`COc1cccc(NC(=O)C2CCCN(S(=O)(=O)c3cccc4nsnc34)C2)c1` (stereo not drawn) gave CHO-K1 Ca antag 5, CHO-K1 Ca ag 2, OX1R antag-1 85*, OX1R antag-2 23, CHO parental Ca -14 and CHO-K1 Ca PAM 8.
Cc1ccc(-c2nc3ccccc3[nH]2)cc1NC(=O)c1ccco1 was read as CHO-K1 Ca antag -10, CHO-K1 Ca ag 2, OX1R antag-1 18, OX1R antag-2 -36, CHO parental Ca -33 and CHO-K1 Ca PAM 12.
For Cc1cc(C)c2c(CN3CCN(C)CC3)cc(=O)oc2c1 the results were CHO-K1 Ca antag 6, CHO-K1 Ca ag 0, OX1R antag-1 9, OX1R antag-2 -8, CHO parental Ca -5 and CHO-K1 Ca PAM -2.
`Cc1ccccc1C(=O)Nc1ccc2nc3n(c(=O)c2c1)CCCC3` gave CHO-K1 Ca antag -6, CHO-K1 Ca ag 2, OX1R antag-1 6, OX1R antag-2 -41, CHO parental Ca -21 and CHO-K1 Ca PAM 1.
For CC(C)(C)C(=O)CNS(=O)(=O)c1ccc(S(=O)(=O)NC2CC2)cc1 the results were CHO-K1 Ca antag -2, CHO-K1 Ca ag 1, OX1R antag-1 4, OX1R antag-2 -26, CHO parental Ca -10 and CHO-K1 Ca PAM 9.
Screening CCOC(=O)n1ccc(C(=O)Nc2ccccc2F)n1 returned CHO-K1 Ca antag -9, CHO-K1 Ca ag 0, OX1R antag-1 7, OX1R antag-2 -7, CHO parental Ca 29* and CHO-K1 Ca PAM 8.
Screening Cc1cc(Cl)ccc1NC(=O)CCN1C(=O)NC(C)(C)C1=O returned CHO-K1 Ca antag -18, CHO-K1 Ca ag 0, OX1R antag-1 5, OX1R antag-2 -7, CHO parental Ca -7 and CHO-K1 Ca PAM 2.
For Cc1nc2cc(-c3sccc3-n3cccc3)nn2c(C)c1C the results were CHO-K1 Ca antag 3, CHO-K1 Ca ag -1, OX1R antag-1 52*, OX1R antag-2 -30, CHO parental Ca -21 and CHO-K1 Ca PAM -5.
Screening COc1cc(CNCc2ccc(Br)cc2)cc(OC)c1 returned CHO-K1 Ca antag 18, CHO-K1 Ca ag 15*, OX1R antag-1 4, OX1R antag-2 -11, CHO parental Ca -7 and CHO-K1 Ca PAM -12.
Screening Cc1cccc(N(CC(=O)NCCSCc2ccco2)S(=O)(=O)c2ccccc2)c1 returned CHO-K1 Ca antag 8, CHO-K1 Ca ag 2, OX1R antag-1 59, OX1R antag-2 32, CHO parental Ca -11 and CHO-K1 Ca PAM 5.
`O=c1c([N+](=O)[O-])cccn1Cc1cccc(Br)c1` gave CHO-K1 Ca antag -15, CHO-K1 Ca ag 1 and CHO-K1 Ca PAM 9.
